In general, apparent Kd refers to a dissociation constant that holds for the conditions of the assay.

This note sets out measurements from the EternaBench riboswitch data.

In the data set the test system is MS2 coat protein. Nature of the data set: apparent Kd, MS2 coat protein; higher = weaker binding; RNA-MaP array; FMN 200 µM where present. The essentials: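 Apparent Kd: the median of filtered binding-curve fits from single clusters. Designs were transcribed on Illumina sequencing-chip clusters by stalled E. coli RNA polymerase and titrated with SNAP-549-labelled MS2 coat protein from 0.7 or 1.5 nM, doubling to 3 µM, in 100 mM Tris-HCl pH 7.5, 80 mM KCl, 4 mM MgCl2, BSA, DTT, yeast tRNA and Tween-20. Each series ran without and then with constant ligand, and green signal was normalised to red-channel RNA signal and control-cluster median Fmax.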

[1] abbreviates: designed as: ON switch for flavin mononucleotide, no ligand.
Where [2] appears, read: ligand present: flavin mononucleotide, designed as: ON switch for flavin mononucleotide.
[3] abbreviates: designed as: OFF switch for flavin mononucleotide, no ligand.
Setting [4] is: ligand present: flavin mononucleotide, designed as: OFF switch for flavin mononucleotide.

With “AUGAAAGUAACGCAGGAUAUCCAGGAUACAACAUGAGGAUCACCCAUGUACAUACGAACGUAUAAGGAGAAGGGUGGAUGAUCUUC”, the “apparent Kd” value under setting [1] is 173 nM and the “apparent Kd” value under setting [2] came out at 342 nM.
The like results for “GGGUACACCGGAGGAUAUCAUGUAAAUACAUGAGGAUCACCCAUGUCGAUGGAGACAUCGGAGAUUGAGAAGGCCGAUGUACCG” were, in that order, 155 nM and 9.1 nM.
As to “UAGUAGAUCCGAGGAUAUACAAUCCGGAAACGGUACAUGAGGAUCACCCAUGUAGAAGGCGGAUCUACAGGUACUAAAGUACCA”, the “apparent Kd” value turned out to be 5.68 nM under setting [3] and 7.82 nM under setting [4].
On to “GUCUUGUCAGGAUAUCUUACAUAACAAUCGUAGUUACCAUUGGAGAAGGGACAUGAGGAUCACCCAUGUUAGCC”, for which the “apparent Kd” value runs as follows: under setting [3], 17.2 nM; under setting [4], 19.1 nM.
Taken in the same sequence, the figures for “GCGACGAUCGAGAAGGCCACUACAUGAGGAUCACCCAUGUCGUGGUGUAUUGGAGGAUAUCGAUCAGCGUCUUAUGAGGACAUG” were 5.13 nM and 7.68 nM.
The like results for “AAAAGUUAAGGAUAUACAGGGAGCCGCGGCGACUCGCCGCAACAUGAGGAUCACCCAUGUAGAAGGUAGCCAAA” were, in that order, 27.6 nM and 62.8 nM.
On to “UCGUGAAGGACAGGAUAUGGACAUGAGGAUCACCCAUGUACAUGGGAAUAUAUACUGAAUUUGUACUAGAAGGGUUACAUAAAU”, for which the “apparent Kd” value under setting [3] is 26.1 nM and the “apparent Kd” value under setting [4] came to 20.1 nM.
Consider “GUUUGUUAUUAGAAGGUGCCAGCGAGAGCUGCAACAUGAGGAUCACCCAUGUGUCGGUGACGACGCAAGGAUAUGGUGGUGGAU”, for which the “apparent Kd” value under setting [1] worked out at 402 nM and the “apparent Kd” value under setting [2] worked out at 193 nM.
Taken in the same sequence, the figures for “AUGGAUGUCACAGGAUAUGCUAUGGAUACCAUAGCAGAAGGGUGAUCCAUCCUAUGUAAAUACAUGAGGAUCACCCAUGUAUCC” were 112 nM and 73.6 nM.
For the sequence “AGAAAGGCAGGAUAUACAUGAGGAUCACCCAUGUUAAGAAAGACGGAAACGUCAAGAAGUAGAAGGGCCAAGAA”, the “apparent Kd” value is 23.4 nM under setting [3] and 21.1 nM under setting [4].
The like results for “UUGUUACAUGAGGAUCACCCAUGUGAGGAUAUGGUUCGGUACUGUCCUGUCGCGUACUCCAGAAGGCACAUGUU” were, in that order, 63.6 nM and 182 nM.
Taken in the same sequence, the figures for “UGAUCGAGAGAUCUUAGAUUCUGGUAGGAUAUACAAAAGUUGCGCUUUACAUGAGGAUCACCCAUGUAGAAGGACUAGAGUCUA” were 7.45 nM and 8.66 nM.
In the case of “AGCUACGUUUCGUAGCAGCUAGGUGAGGAUAUCCUUUACAUGAGGAUCACCCAUGUUUAGCCAUGGGAGAAGGCGCCUAGAAAG”, the “apparent Kd” value is 1090 nM under setting [1] and 113 nM under setting [2].
As for “CUCAUGUGAGGAUAUGUACAGAAAAAAAUGGGUGAAACUGUACAGAAGGCACAUGAGGAUCACCCAUGUGCCUU”, the “apparent Kd” value runs as follows: under setting [3], 24.3 nM; under setting [4], 12.2 nM.
The like results for “CGCCUGUGAGGAUAUUAGUAGUAGUCAGAAUAGACUAUUACUGAGAAGGUACAUGAGGAUCACCCAUGUUGGCG” were, in that order, 20.9 nM and 19.1 nM.
The like results for “GUUUAGUGAGGAUAUGUGGCUUCGAUCGUGCGAAGAAGGCUACAGAAGGCACAUGAGGAUCACCCAUGUUCCUC” were, in that order, 101 nM and 728 nM.
For the sequence “CUUUCGUGAGGAUAUGUGGCUUCGAACGUGAGAUCGAGGCUACAGAAGGCACAUGAGGAUCACCCAUGUUCCUC”, the “apparent Kd” value reads like this: under setting [3], 34.3 nM; under setting [4], 395 nM.
The like results for “CGCUCAAGAGAGAAGGAUAGAAUCAGAAGGCGUAACAUGAGGAUCACCCAUGUAAAGUAGUGUAACGAGGAUAUGAAAUGAGCG” were, in that order, 11.8 nM and 13.1 nM.
Consider “CUAAAUCAUGUAGGAUAUGCAUGGCGAAGCUACGCAGAAGGACAUGAGGAUCACCCAUGUCAGUACGUCUGCGUACAGACGUUG”, for which the “apparent Kd” value by setting is: under setting [3], 14.3 nM; under setting [4], 19.1 nM.
The like results for “GGAUGACAUAGUCAUCAGUAACGAACAUGAGGAUCACCCAUGUAGGAUAUGCUACUCAACGAGUAGCAGAAGGACAUGUGUCUU” were, in that order, 27.4 nM and 135 nM.
Take “GCGUUCUUGUAGAAGGUACUUUCGACAUCUUAUAAACGCUUGACACAUGAGGAUCACCCAUGUUGUAAGGAUAUACAUGAACGC”: the “apparent Kd” value was 6.61 nM under setting [1] and 6.41 nM under setting [2].
With “ACAUACUUUCGAGGAUAUCGGUGAUAAAUUUUACGAGAAGGCGAUAAAAGAUAUAAUCUUAUAGACAUGAGGAUCACCCAUGUA”, the “apparent Kd” value was 30.5 nM under setting [1] and 27.3 nM under setting [2].
Take “CACGAUGAUGUAGGAUAUAUGCUGGAAUACAGCAUAGAAGGACAUGAGGAUCACCCAUGUAAAGUGCCUCCAAAUAACAUCGUG”: the “apparent Kd” value is 18.5 nM under setting [3] and 44.5 nM under setting [4].
Taken in the same sequence, the figures for “CCCUCAACAUGAGGAUCACCCAUGUAGGAUAUCGCUAUUGUAAUCAUGAAACAUGAUUACAAUAGCGAGAAGGACAUAUGCAAA” were 25.2 nM and 126 nM.
Taken in the same sequence, the figures for “UCGCGGGAGCAGAAGGGAUAGGCCUAUUGUCGUGAGGUCUACACUUAACAUGAGGAUCACCCAUGUCAGGAUAUGCCCACGCGA” were 4.68 nM and 4.64 nM.
The like results for “AUGCCAGAAGGAUAUACAUGAGGAUCACCCAUGUCAUGUUUGAUUCGCCCGCAGGGCUGUAGAAGGUCUGGCAU” were, in that order, 65.2 nM and 543 nM.
On to “CUCCUACAUGAGGAUCACCCAUGUCAGGAUAUCUCAGUGGUACCUAAAUUUACCACCCAGAGAAGGGACGUGCA”, for which the “apparent Kd” value under setting [3] came to 13.3 nM and the “apparent Kd” value under setting [4] came out at 17.7 nM.
For “GUCUUUUUACAGAAGGUGUUUUACAUGAGGAUCACCCAUGUUUAUAUGUUUAAAUUUGAUAUUUACAAGGAUAUGUACUAAUCU”, the “apparent Kd” value by setting is: under setting [1], 25.3 nM; under setting [2], 17.4 nM.
As for “GAGAAGUCAGGAUAUGCAUGGCGGGACUUGCGUCGUGGCGUGCAGAAGGGACAUGAGGAUCACCCAUGUGGAGG”, the “apparent Kd” value reads like this: under setting [3], 169 nM; under setting [4], 243 nM.
“AUACAUGAGGAUCACCCAUGUUACUGGGUCUUAAUAGAUCGUAGAAGGAUGUUAUUAUUAAUUUCAUAGGAUAUACUAUUUAGU”: the “apparent Kd” value reads like this: under setting [3], 48.3 nM; under setting [4], 32.9 nM.
Taken in the same sequence, the figures for “UGACUAGCAAUGUAUCGAAAGAUCACAUGAGGAUCACCCAUGUAGGAUAUGAGCAGAAAAUCUGCUCAGAAGGACAUGCUAGUC” were 5.88 nM and 6.04 nM.
“UUCGCUGUGGUGUGGCGAGGCUCGUAAGAAGGGUGAUGCACAUGAGGAUCACCCAUGUAAGCCUUACAGGAUAUUGCUAGCCGA”: the “apparent Kd” value under setting [1] came to 539 nM and the “apparent Kd” value under setting [2] was 195 nM.
With “CAGAAGUCAGGAUAUCCAUGGCGGCACUUGCGUGGUGGCGUGGAGAAGGGACAUGAGGAUCACCCAUGUAAAGC”, the “apparent Kd” value was found to be 57.4 nM under setting [3] and 45.3 nM under setting [4].
The like results for “AGAAAACAUGAGGAUCACCCAUGUCAGGAUAUCCUGCGGCGAUACAAGCCACGUUGUCGGAGAAGGGACAGGGA” were, in that order, 58 nM and 89.7 nM.
Regarding “CAGAUUUGCUAGAAGGGUGACAUGAGGAUCACCCAUGUGCGGGCAGUCCUAUCUUCAUGCCCGCCACAGGAUAUAGCAAUUCUC”, the “apparent Kd” value by setting is: under setting [1], 24.1 nM; under setting [2], 49 nM.
“UUAGAGAAGGAGGAUAUGCUGUUCUGUCACGUAGCAGAAGGCCUUACAUGAGGAUCACCCAUGUUGAUCCCAGU”: the “apparent Kd” value was found to be 618 nM under setting [3] and 576 nM under setting [4].
